The text below walks through data of ChEMBL document CHEMBL5252603, “Discovery of 2-aminoquinolone acid derivatives as potent inhibitors of SARS-CoV-2” (Bioorg Med Chem Lett, 2023).

One series relates to SARS-CoV-2. The series is described as follows: Antiviral activity against Severe acute respiratory syndrome coronavirus 2 infected in Vero cells. Format: functional, organism-based. The following applies: Severe acute respiratory syndrome coronavirus 2, Vero.
Series [1] in a line: Selectivity index, ratio of CC50 for african green monkey Vero cells to EC50 for Severe acute respiratory syndrome coronavirus 2. The settings on record: read-out: Ratio CC50/EC50. Format: toxicity.
In the next series the test system is Vero. The series is described as follows: Cytotoxicity against african green monkey Vero cells. The settings on record: chlorocebus sabaeus. Format: toxicity, cell-based. Summed up: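 Uninfected Vero cells were tested in parallel with the antiviral immunocytochemistry assay. CC50 was derived from at least two independent experiments.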
The subject of a further series is L929. The series is described as follows: Cytotoxicity against mouse L929 cells. Format: toxicity, cell-based. The procedure, abridged:
(§1)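 Cell viability was measured by the EZ-Cytox assay, with CC50 as the read-out. Cell lines: HFL-1, human embryonic lung; L929, mouse fibroblast; NIH 3T3, mouse embryonic fibroblast; CHO-K1, Chinese hamster ovary.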

The target in a further series is CYP2C19 (Homo sapiens, UniProt P33261). Put plainly: Inhibition of human CYP2C19 at 10 uM relative to control. Format: ADME.
Sequence of CYP2C19 (P33261 whole entry): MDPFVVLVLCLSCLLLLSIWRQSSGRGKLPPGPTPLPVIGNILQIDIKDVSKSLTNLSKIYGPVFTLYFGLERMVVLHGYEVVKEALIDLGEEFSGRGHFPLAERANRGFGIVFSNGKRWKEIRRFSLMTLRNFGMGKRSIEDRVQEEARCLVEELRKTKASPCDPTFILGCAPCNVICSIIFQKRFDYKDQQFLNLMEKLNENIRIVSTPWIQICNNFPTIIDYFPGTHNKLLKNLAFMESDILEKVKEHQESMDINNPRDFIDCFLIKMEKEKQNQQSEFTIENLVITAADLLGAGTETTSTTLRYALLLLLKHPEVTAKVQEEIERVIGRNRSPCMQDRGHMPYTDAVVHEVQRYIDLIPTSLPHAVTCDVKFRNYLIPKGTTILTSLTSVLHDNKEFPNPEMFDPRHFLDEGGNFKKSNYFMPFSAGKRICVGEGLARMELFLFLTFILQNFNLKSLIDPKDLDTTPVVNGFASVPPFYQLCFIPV
The nature of series [2]: Microsomal stability in dog liver microsomes assessed as compound remaining after 30 mins in presence of NADPH. Format: ADME, Canis lupus familiaris, Microsome. The following applies: read-out: Stability.
A short description of series [3]: Microsomal stability in human liver microsomes assessed as compound remaining after 30 mins in presence of NADPH. Format: ADME, Microsome. The following applies: read-out: Stability.
For the next series, the target named is CYP3A4 (Homo sapiens, UniProt P08684). The series is described as follows: Inhibition of human CYP3A4 at 10 uM relative to control. Format: ADME.
Sequence of CYP3A4 (P08684 whole entry): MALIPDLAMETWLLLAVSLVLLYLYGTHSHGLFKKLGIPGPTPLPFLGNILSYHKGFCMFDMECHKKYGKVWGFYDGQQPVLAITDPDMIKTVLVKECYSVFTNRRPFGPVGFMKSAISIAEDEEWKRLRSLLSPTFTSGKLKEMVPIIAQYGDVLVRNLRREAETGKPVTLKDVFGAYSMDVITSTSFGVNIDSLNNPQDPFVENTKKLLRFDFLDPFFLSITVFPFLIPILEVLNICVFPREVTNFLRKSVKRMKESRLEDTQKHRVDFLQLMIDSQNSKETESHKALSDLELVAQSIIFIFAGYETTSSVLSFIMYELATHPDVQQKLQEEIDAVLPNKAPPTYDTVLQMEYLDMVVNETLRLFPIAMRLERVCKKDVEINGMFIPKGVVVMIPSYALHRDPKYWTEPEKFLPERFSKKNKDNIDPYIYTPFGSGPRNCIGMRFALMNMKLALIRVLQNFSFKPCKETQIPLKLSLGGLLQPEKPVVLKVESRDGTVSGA
Series [4] can be described thus: Microsomal stability in rat liver microsomes assessed as compound remaining after 30 mins in presence of NADPH. The following applies: read-out: Stability. Format: ADME, Microsome.
The target in a further series is CYP2D6 (Homo sapiens, UniProt P10635). Put plainly: Inhibition of human CYP2D6 at 10 uM relative to control. Format: ADME.
Sequence of CYP2D6 (P10635 whole entry): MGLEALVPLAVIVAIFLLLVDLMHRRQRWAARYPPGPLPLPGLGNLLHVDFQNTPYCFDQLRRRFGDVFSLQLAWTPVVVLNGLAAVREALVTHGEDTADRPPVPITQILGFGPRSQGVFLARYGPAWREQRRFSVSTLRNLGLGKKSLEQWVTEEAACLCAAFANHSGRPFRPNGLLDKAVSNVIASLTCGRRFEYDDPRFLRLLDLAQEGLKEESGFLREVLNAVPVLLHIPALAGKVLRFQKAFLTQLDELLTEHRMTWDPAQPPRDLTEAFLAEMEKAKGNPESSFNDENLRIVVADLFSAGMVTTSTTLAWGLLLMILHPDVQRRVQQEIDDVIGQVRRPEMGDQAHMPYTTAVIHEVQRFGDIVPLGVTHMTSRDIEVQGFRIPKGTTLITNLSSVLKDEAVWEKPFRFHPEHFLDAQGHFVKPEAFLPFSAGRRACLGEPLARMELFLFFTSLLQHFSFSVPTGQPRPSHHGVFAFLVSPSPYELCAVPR
For series [5], the target named is Voltage-gated inwardly rectifying potassium channel KCNH2 (Homo sapiens, UniProt Q12809). Put plainly: Binding affinity to human ERG. Format: toxicity. Summed up:
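hERG fluorescence polarization ligand-binding assay; IC50 read-out.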

For another series, the target named is T1, CYP1A2 (Homo sapiens, UniProt P05177).
T1 sequence (P05177 whole entry): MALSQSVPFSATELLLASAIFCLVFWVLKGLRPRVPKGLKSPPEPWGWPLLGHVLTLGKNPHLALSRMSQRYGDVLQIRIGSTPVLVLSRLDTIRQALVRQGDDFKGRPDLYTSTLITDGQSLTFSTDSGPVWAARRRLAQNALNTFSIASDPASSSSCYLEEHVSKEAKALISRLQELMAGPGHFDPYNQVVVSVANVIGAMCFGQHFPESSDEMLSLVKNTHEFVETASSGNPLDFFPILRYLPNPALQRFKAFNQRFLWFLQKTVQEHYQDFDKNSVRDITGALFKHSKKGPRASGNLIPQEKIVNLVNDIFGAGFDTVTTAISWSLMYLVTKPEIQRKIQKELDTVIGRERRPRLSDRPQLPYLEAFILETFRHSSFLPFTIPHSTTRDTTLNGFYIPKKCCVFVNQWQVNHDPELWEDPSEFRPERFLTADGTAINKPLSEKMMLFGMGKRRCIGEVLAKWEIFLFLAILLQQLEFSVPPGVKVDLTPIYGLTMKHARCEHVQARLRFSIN
Put plainly: Inhibition of human CYP1A2 at 10 uM relative to control. Format: ADME.

The nature of series [6]: Microsomal stability in mouse liver microsomes assessed as compound remaining after 30 mins in presence of NADPH. The settings on record: read-out: Stability. Format: ADME, Microsome.
The test system of the next series is NIH3T3. Put plainly: Cytotoxicity against mouse NIH3T3 cells. Format: toxicity, cell-based. The procedure, abridged:
as §1

The next series concerns the target CYP2C9 (Homo sapiens, UniProt P11712). Put plainly: Inhibition of human CYP2C9 at 10 uM relative to control. Format: ADME.
A further series concerns CHO-K1. Put plainly: Cytotoxicity against CHO-K1 cells. Format: toxicity, cell-based, Cricetulus griseus. The settings on record: chinese hamster. Summed up: as §1
The subject of another series is HFL1. The series is described as follows: Cytotoxicity against human HFL1 cells. Format: toxicity, cell-based. Summed up: as §1

Sequence of Voltage-gated inwardly rectifying potassium channel KCNH2 (Q12809 whole entry): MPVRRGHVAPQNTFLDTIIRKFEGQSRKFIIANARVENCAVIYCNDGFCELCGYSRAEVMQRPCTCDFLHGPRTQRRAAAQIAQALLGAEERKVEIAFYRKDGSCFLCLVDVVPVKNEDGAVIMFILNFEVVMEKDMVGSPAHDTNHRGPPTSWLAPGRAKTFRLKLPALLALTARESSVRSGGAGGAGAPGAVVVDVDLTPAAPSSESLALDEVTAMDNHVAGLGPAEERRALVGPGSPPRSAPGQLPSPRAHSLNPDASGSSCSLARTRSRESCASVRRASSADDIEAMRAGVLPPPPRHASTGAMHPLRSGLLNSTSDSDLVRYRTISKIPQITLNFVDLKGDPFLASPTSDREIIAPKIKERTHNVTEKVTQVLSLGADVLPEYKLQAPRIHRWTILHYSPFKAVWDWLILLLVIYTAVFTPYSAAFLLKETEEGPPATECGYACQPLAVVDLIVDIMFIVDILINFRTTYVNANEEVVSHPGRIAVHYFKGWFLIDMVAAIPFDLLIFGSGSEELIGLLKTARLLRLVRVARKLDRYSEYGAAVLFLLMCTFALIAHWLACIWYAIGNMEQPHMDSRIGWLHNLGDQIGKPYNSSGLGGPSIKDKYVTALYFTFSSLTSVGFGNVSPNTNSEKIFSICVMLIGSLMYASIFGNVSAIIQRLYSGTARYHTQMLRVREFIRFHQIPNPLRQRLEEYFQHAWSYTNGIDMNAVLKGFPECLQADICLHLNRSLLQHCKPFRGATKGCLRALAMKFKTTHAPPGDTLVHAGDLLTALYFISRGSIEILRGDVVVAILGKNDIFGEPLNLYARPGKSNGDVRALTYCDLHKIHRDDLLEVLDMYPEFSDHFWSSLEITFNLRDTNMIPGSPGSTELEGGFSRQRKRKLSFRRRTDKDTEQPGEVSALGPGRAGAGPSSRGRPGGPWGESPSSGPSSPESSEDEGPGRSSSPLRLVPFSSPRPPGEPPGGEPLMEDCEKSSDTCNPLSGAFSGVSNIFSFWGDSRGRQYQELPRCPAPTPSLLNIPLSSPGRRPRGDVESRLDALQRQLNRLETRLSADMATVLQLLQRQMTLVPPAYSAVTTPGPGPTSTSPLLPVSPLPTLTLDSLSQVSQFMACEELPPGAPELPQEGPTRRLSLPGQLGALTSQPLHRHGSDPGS
Sequence of CYP2C9 (P11712 whole entry): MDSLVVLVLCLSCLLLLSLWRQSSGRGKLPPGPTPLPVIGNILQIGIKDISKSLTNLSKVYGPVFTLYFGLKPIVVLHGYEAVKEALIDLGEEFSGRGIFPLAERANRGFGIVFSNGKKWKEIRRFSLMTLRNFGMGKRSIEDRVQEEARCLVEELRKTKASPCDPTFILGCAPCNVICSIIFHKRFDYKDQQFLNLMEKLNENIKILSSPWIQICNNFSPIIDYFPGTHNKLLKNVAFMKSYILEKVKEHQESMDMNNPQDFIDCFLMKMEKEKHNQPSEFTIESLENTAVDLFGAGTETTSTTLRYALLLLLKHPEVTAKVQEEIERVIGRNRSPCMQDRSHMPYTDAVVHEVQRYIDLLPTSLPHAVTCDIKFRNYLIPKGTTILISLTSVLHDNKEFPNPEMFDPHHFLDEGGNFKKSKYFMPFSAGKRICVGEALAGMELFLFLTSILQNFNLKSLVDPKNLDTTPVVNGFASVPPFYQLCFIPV

Consider `O=C(O)c1c(Nc2cccc(F)c2)[nH]c2ccccc2c1=O`, for which it took 4 µM to reach a half-maximal effect in the series with SARS-CoV-2 (EC50). Further, the selectivity ratio in [1] was 6.2. Besides, in the series with Vero, the CC50 was > 25 µM.

`O=C(O)c1c(Nc2cccc(F)c2)[nH]c2ccc(Cl)cc2c1=O` came in with a concentration giving a half-maximal response (EC50) in the series on SARS-CoV-2 of 1.5 µM. Also, in series [1], the selectivity ratio was 17. Besides, in the series with Vero, the half-maximal cytotoxic concentration (CC50) is > 25 µM.

Compound `O=C(O)c1c(Nc2ccc(F)cc2)[nH]c2cc(F)c(F)cc2c1=O` showed a concentration giving a half-maximal response (EC50) in the series on SARS-CoV-2 of 3.5 µM. Moreover, the selectivity ratio in series [1] was found to be 7.2. For the same compound, the CC50 with Vero was > 25 µM.

Take `COc1ccc2[nH]c(Nc3cccc(F)c3)c(C(=O)O)c(=O)c2c1`: in the series with SARS-CoV-2, the EC50 stood at 3.3 µM. Moreover, the selectivity ratio in [1] was 7.6. For the same compound, the CC50 in the series with Vero was > 25 µM.

As to `CC(C)(C)[C@H](NC(=O)C(F)(F)F)C(=O)N1C[C@H]2[C@@H]([C@H]1C(=O)N[C@H](C#N)C[C@@H]1CCNC1=O)C2(C)C`, the half-maximal cytotoxic concentration (CC50) in the series on Vero was > 25 µM.

Take `CNC(=O)c1c(Nc2cccc(F)c2)[nH]c2cc(Cl)ccc2c1=O`: the EC50 in the series with SARS-CoV-2 was 7.9 µM. In addition, the selectivity ratio in series [1] was found to be 3.2. Further, in the series on Vero, the CC50 was > 25 µM.

In the case of `COC(=O)c1c([S+](C)[O-])[nH]c2ccccc2c1=O` (stereo not drawn), in the series on SARS-CoV-2, a half-maximal response (EC50) required 13.4 µM. Also, the selectivity ratio in series [1] turned out to be 1.9. In the series on Vero, the cytotoxic concentration (CC50) was > 25 µM.

Regarding `O=c1cc(Nc2cccc(F)c2)[nH]c2cc(F)c(F)cc12`, the EC50 with SARS-CoV-2 is > 25 µM. The selectivity ratio in [1] stood at 1. Besides, the half-maximal cytotoxic concentration (CC50) with Vero is > 25 µM.

Compound `COC(=O)c1c([S+](C)[O-])[nH]c2cc(Cl)ccc2c1=O` (stereo not drawn) gave a concentration for a half-maximal effect (EC50) in the series on SARS-CoV-2 of 9.4 µM. The selectivity ratio in series [1] is 1.3. In addition, the CC50 in the series with Vero worked out at 12 µM.

For `O=C(O)c1c(Nc2cccc(F)c2)[nH]c2cc(F)c(F)cc2c1=O`, in the series on SARS-CoV-2, the midpoint of the response, the EC50, lay at 3.3 µM. The selectivity ratio in series [1] came to 7.5. The CC50 in the series on Vero was > 25 µM.

With `CCC(CC)COC(=O)[C@H](C)N[P@](=O)(OC[C@H]1O[C@@](C#N)(c2ccc3c(N)ncnn23)[C@H](O)[C@@H]1O)Oc1ccccc1`, the CC50 in the series on Vero is > 25 µM.

`O=C(O)c1c(Nc2cccc(F)c2)[nH]c2cc(Cl)ccc2c1=O`: the 50% cytotoxic concentration (CC50) in the series on L929 is > 100 µM; with NIH3T3, 67 µM; in the series with CHO-K1 it was 55 µM; with Vero it was > 25 µM; with HFL1, 48 µM. Further, the inhibition at 10 µM was 9% at CYP2C19; < 1% against CYP3A4; 3% on CYP2D6; 72% against CYP1A2; 59% at CYP2C9. Moreover, the remaining at 0.5 h in series [2] was found to be 65%; in series [3] it was 62%; in [4], 14%; in series [6] it was 24%. The 50% effective concentration (EC50) with SARS-CoV-2 was found to be 1.5 µM. Besides, the selectivity ratio in series [1] is 16. Also, the half-maximal inhibitory concentration (IC50) in series [5] was > 100 µM.

`CCN(CC)CCCC(C)Nc1ccnc2cc(Cl)ccc12` (stereo not drawn) [CHLOROQUINE] registered a half-maximal effective concentration (EC50) with SARS-CoV-2 of 8.2 µM. For the same compound, the selectivity ratio in series [1] worked out at 3. Besides, the 50% cytotoxic concentration (CC50) with Vero is > 25 µM.

`O=C(O)c1c(Nc2ccc(F)cc2)[nH]c2ccc(Cl)cc2c1=O` had an EC50 in the series with SARS-CoV-2 of 2.8 µM. Also, the selectivity ratio in series [1] was 8.9. Moreover, the half-maximal cytotoxic concentration (CC50) with Vero was > 25 µM.

The compound `O=C(O)c1c(NC2CCCCC2)[nH]c2cc(Cl)ccc2c1=O` returned an EC50 in the series on SARS-CoV-2 of 4.4 µM. The selectivity ratio in series [1] was found to be 5.7. Further, the CC50 in the series on Vero is > 25 µM.

Regarding `CN(C)CCCNc1[nH]c2cc(Cl)ccc2c(=O)c1C(=O)O`, the half-maximal effective concentration (EC50) in the series with SARS-CoV-2 was > 25 µM. The selectivity ratio in series [1] turned out to be 1. Besides, the 50% cytotoxic concentration (CC50) with Vero is > 25 µM.
